Experimental findings from PubChem BioAssay AID1040 (The Scripps Research Institute Molecular Screening Center, 2008) are described below.

About 2,000 (1%) of roughly 200,000 compounds were called active.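 How the source made its calls: active means inhibition above the campaign mean inhibition of all tested compounds plus 3 SD (cut at about 20% in these data); inactive means the rest.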 Only a selection was taken, and actives are over-represented in it overall.

Chain of Neuropeptide Y receptor type 1 (Homo sapiens) (P25929 whole entry, looked up): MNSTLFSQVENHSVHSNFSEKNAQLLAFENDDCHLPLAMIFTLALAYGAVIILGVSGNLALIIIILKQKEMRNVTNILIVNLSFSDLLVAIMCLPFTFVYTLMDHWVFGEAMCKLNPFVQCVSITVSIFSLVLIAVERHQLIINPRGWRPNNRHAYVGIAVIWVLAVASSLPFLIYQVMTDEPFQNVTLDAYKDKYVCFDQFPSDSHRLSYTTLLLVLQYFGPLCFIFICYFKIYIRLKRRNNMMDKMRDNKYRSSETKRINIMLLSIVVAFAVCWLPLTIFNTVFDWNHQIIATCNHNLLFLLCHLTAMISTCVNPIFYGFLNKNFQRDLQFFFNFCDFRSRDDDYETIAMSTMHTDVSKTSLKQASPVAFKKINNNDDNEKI

This experiment deals with Neuropeptide Y receptor type 1 (Homo sapiens) (UniProt P25929). The experiment can be described thus: NPY-Y1 receptor antagonists, primary screen, cell-based (AID 1040).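 Further: 0% = DMSO wells given NPY plus isoproterenol and 100% = isoproterenol alone without NPY.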 The note with it: HEK293-CNG Y1 cells, membrane potential fluorescence; at 3.6 µM; hits give high values; NPY at EC95, then isoproterenol. An outline of the steps: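 material = HEK293 cells with Y1 receptor plus CNG channel | also added = NPY 25 nM then isoproterenol 1 µM plus Ro 20-1724 25 µM | schedule = dye 3 h, compound 60 min room temperature, stimulation 45 min | measured by = membrane potential fluorescence | benchmarks = high control isoproterenol alone, low control NPY with isoproterenol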
The inhibition is the change of the read-out against control, counted positive when it falls. For `CCC1(CC)Cc2ccccc2-c2nc3ccccc3c(=O)n21`, the inhibition was 12.8% (inactive).

`CCOc1ccccc1Nc1ccc(C(=O)O)cc1[N+](=O)[O-]`: the inhibition was 3.86% (inactive).

Regarding `COc1ccc(OC)c(CNC(=O)C2CCCN(c3nc4ccccc4o3)C2)c1` (centres undefined), the inhibition was 7.8% (inactive).

For `O=C(CC1CCCCC1)Nc1c2c(nn1-c1ccc(F)cc1)CS(=O)(=O)C2`, the inhibition was 46.3% (active).

With `Cn1cnnc1SCC(=O)NNC(=O)COc1ccc(Br)cc1`, the inhibition was 10.5% (inactive).

Consider `Cc1ccc2nc(-c3ccc(NC(=O)CN(C)S(=O)(=O)c4ccccc4)cc3)sc2c1`, for which the inhibition was -3.73% (inactive).

`O=c1c2ccccc2c(-c2ccccc2)nn1Cc1ccccc1`: the inhibition is 0.35% (inactive).

Turning to `O=C(Nc1ccncc1)c1cc(-c2ccccn2)nc2ccc(Br)cc12`, the inhibition was -2.88% (inactive).

Take `CSc1cccc(NC(=S)N(Cc2ccccc2)Cc2ccccn2)c1`: the inhibition was 5.5% (inactive).

Regarding `CCCCc1c(O)nc2n(c1=O)CCS2`, the inhibition is 20.6% (active).

Regarding `CN(Cc1ccccc1)Cc1ccccc1F`, the inhibition is 0.6% (inactive).

As for `COc1ccc2c(c1)C(C)=CC(C)(C)N2C(=O)Nc1ccccc1`, the inhibition was 13.7% (inactive).

On to `CC1CN(CCCOc2ccccc2-c2ccccc2)CC(C)O1` (centres undefined), for which the inhibition is 24.5% (active).

With `O=C1C(=O)N(c2ccccc2)c2ccccc21`, the inhibition was 7.08% (inactive).

In the case of `COc1ccc(OC)c(NC(=O)CSc2nc(N)c(-c3ccccc3)c(=O)[nH]2)c1`, the inhibition was 30.3% (active).

Take `COc1cc(OC)c(NC(=O)c2ccc(Br)o2)cc1Cl`: the inhibition was 0% (inactive).

Regarding `Cc1cccc2cc(CN(Cc3cccs3)C(=S)NCc3ccco3)c(=O)[nH]c12`, the inhibition is -4.05% (inactive).

For the compound `CN(C)c1ccc(C(CNC(=O)c2ccc(F)cc2)c2c[nH]c3ccccc23)cc1` (centres undefined), the inhibition is -7.11% (inactive).

Regarding `CN1CCN(CCCCOc2ccccc2-c2ccccc2)CC1`, the inhibition is 12.9% (inactive).

In the case of `CCCCn1c(CN2CCN(CCO)CC2)nc2ccccc21`, the inhibition was 6.52% (inactive).

In the case of `COc1cc(SC)ccc1C(=O)Nc1cc(C)ccn1`, the inhibition is 4.33% (inactive).

`CCCCn1nc(C(=O)N2CCc3ccccc32)c2ccccc2c1=O`: the inhibition was 28.5% (active).

On to `Cc1cc(C)c(OCCN2CC(C)OC(C)C2)c(Br)c1` (centres undefined), for which the inhibition was 9.03% (inactive).

With `O=C(Nc1ccccc1Cl)/C(Cl)=C(\Cl)S(=O)c1ccccc1` (centres undefined), the inhibition is 27.5% (active).

Take `COC(=O)C(C(=O)Nc1cccc(Cl)c1C)C1CCCC1` (centres undefined): the inhibition was 5.62% (inactive).

Regarding `CCOC(=O)c1c(NC(=O)C2CC=CCC2C(=O)O)sc(C)c1CC` (centres undefined), the inhibition was 6.42% (inactive).

Take `C=C(C)Cn1c(SCC(=O)NCc2ccco2)nc2sc3c(c2c1=O)CCC3`: the inhibition was 8.57% (inactive).

Regarding `O=C(COc1nc2ccccc2nc1N1CCOCC1)NCC(F)(F)F`, the inhibition was 3.34% (inactive).

Turning to `O=C(O)/C=C/c1cn(Cc2ccccc2)nc1-c1cccs1`, the inhibition is 20.8% (active).

As for `Cc1ccc(-n2nc3cc(Cl)c(NC(=O)c4ccco4)cc3n2)cc1`, the inhibition was -10% (inactive).

For `O=C(CCCn1c(SCC(=O)c2ccc(F)cc2)nc2ccccc2c1=O)NCc1ccco1`, the inhibition was 3.6% (inactive).

As to `CCCc1ccc(OCC(=O)NNC(=S)NC(=O)c2ccco2)cc1`, the inhibition was 10.6% (inactive).

In the case of `Cc1cccc(NC(=S)Nc2ccc(Br)cc2)c1`, the inhibition is 3.74% (inactive).

As to `Oc1ccccc1C=NC1CCCCC1N=Cc1ccccc1O` (centres undefined), the inhibition is 4.16% (inactive).

As for `COC(=O)c1ccc(/C=N/OCC(=O)Nc2cc(F)ccc2F)cc1`, the inhibition was 11.1% (inactive).

Consider `OCCCN1c2ccccc2Nc2nnc(-c3ccccc3)cc21`, for which the inhibition was -7.91% (inactive).

For the compound `Cc1cccc(C(=O)Nc2ccccc2N2CCN(c3ccc(F)cc3)CC2)c1`, the inhibition is 6.05% (inactive).

Consider `CCCOC(=O)c1cc2ccccc2oc1=O`, for which the inhibition was 1.89% (inactive).

`COc1ccc(CC(=O)Nc2ccccc2NC(=O)c2ccco2)cc1OC`: the inhibition was 0.93% (inactive).

Turning to `O=C(c1ccc(Cl)cc1)c1ccc(OCC(O)CN2CCCCC2)cc1` (centres undefined), the inhibition was 6.02% (inactive).

Take `Cc1nc(-c2ccccc2)sc1C(=O)/C=C/c1ccccc1`: the inhibition is 21.8% (active).

On to `O=C(c1cc(-c2cccc(O)c2)on1)N1CCc2ccccc2C1`, for which the inhibition was 2.12% (inactive).

For `CC(=O)c1cnc(SCC(=O)O)nc1C`, the inhibition was -4% (inactive).

`CC(=O)N1CCN(CC(=O)Nc2ccc(SC(F)F)cc2)CC1`: the inhibition was 4.16% (inactive).

As to `O=C(Cc1cccs1)Nc1cccc(-c2nc3ccccc3[nH]2)c1`, the inhibition is 3.86% (inactive).

For the compound `Cc1ccc(-n2nc3c(c2NC(=O)CCC2CCCCC2)CS(=O)C3)cc1` (centres undefined), the inhibition was 8.28% (inactive).

For the compound `COc1ccc(C(=O)NN2C(=O)C3C(c4ccccc4)C=CC(c4ccccc4)C3C2=O)cc1` (centres undefined), the inhibition is 11.3% (inactive).

With `COC(=O)c1ccc(CSc2ccccc2C)o1`, the inhibition is -3.04% (inactive).

As to `O=C(NCCCN1CCOCC1)c1ccccc1NS(=O)(=O)c1ccc(Br)cc1`, the inhibition was 11.9% (inactive).

Regarding `Cc1cc(C)c(NC(=O)C[N+](C)(C)CC(O)COc2cccc3ccccc23)c(C)c1` (centres undefined), the inhibition was -12.8% (inactive).

Consider `O=C(COC(=O)c1cnc(Cl)c(Cl)c1)NCc1ccco1`, for which the inhibition is 1.45% (inactive).

As to `CCOc1cccc(SCc2noc(C(=O)NC(C)C)c2C(=O)O)c1`, the inhibition was 11% (inactive).

On to `COc1ccccc1NC(=O)CSc1nc2sc(C)c(C)c2c(=O)n1Cc1ccco1`, for which the inhibition was 9.58% (inactive).

As for `COC(=O)Nc1sc2nc(C)cc(C)c2c1-n1cccc1`, the inhibition was 0.35% (inactive).

As for `O=C(NCC1CCCO1)c1ccc2ccccc2n1` (centres undefined), the inhibition was 2.64% (inactive).

As for `NC(N)=N/N=C/c1ccc(Cl)c([N+](=O)[O-])c1`, the inhibition is 3.89% (inactive).

Take `CCOc1cccc(OCCCOc2cccc3cccnc23)c1`: the inhibition is 1.99% (inactive).

Consider `Cc1nn(Cc2ccccc2)c(C)c1C(=O)NCCN1C(=O)S/C(=C\c2ccc(F)cc2)C1=O`, for which the inhibition was -0.53% (inactive).

Turning to `CN(C)CCCCCN(C)Cc1cc2ccccc2o1`, the inhibition is 22.6% (active).

For the compound `COc1ccc(CN(CC(=O)NC2CCCC2)C(=O)CCC(=O)Nc2cc(C)on2)cc1`, the inhibition is 1.61% (inactive).

As to `NS(=O)(=O)c1ccc(N=Cc2ccc(Br)s2)cc1`, the inhibition was 2.13% (inactive).

Turning to `N=c1c2c(-c3ccccc3)c(-c3ccccc3)oc2ncn1Cc1ccco1`, the inhibition is 25.5% (active).

Take `COCCNc1nc2nonc2nc1N1CCCC1c1nccs1` (centres undefined): the inhibition was 0.14% (inactive).

As to `N=c1c2c(-c3ccccc3)c(-c3ccccc3)n(Cc3ccccc3)c2ncn1CCCO`, the inhibition is 73.2% (active).

With `CC(C)N(C(=O)CSc1nc(COc2ccccc2)nc2ccccc12)C(C)C`, the inhibition is 3.31% (inactive).

As to `O=C(NC(=S)Nc1cccc(-c2ccc(CO)o2)c1)c1cccs1`, the inhibition is 4.06% (inactive).

Take `O=[N+]([O-])c1cccc(C2=NCCS2)c1`: the inhibition was 2.43% (inactive).

On to `COc1ccc(C2Nc3ccccc3C(=O)N2c2ccc(Cl)cc2)cc1Cn1cc([N+](=O)[O-])cn1` (centres undefined), for which the inhibition was 3.97% (inactive).

With `NNC(=O)c1cnn(-c2ccccc2)c1C(F)(F)F`, the inhibition is 3.72% (inactive).

As for `O=c1c2ccccc2c(-c2ccc(F)cc2)nn1-c1ccc(C(F)(F)F)cc1`, the inhibition is 21.4% (active).

As for `Cc1ccsc1C(C(=O)NC1CCCCC1)N(C(=O)Cc1cccs1)C1CC1` (centres undefined), the inhibition is 4.38% (inactive).

As to `O=S(=O)(NCCSc1ccccn1)c1ccc(Cl)cc1`, the inhibition is 7.92% (inactive).

In the case of `COc1ccc(C(C[N+](=O)[O-])n2nc(C)cc2C)cc1` (centres undefined), the inhibition was -2.49% (inactive).

Consider `COc1ccc(C)c(Cn2c(-c3nonc3N)nc3ccccc32)c1`, for which the inhibition was 20.2% (active).

As for `O=C(Nc1ccc2ccccc2c1)/C(=C/c1cccc(Br)c1)NC(=O)c1ccco1`, the inhibition is 7.08% (inactive).

As for `Cc1cccc(C)c1OCC(O)CN1CCCCC1` (centres undefined), the inhibition is 6.39% (inactive).

In the case of `O=C1Nc2cc(Cl)c(Cl)cc2N(O)N1c1ccccc1Cl`, the inhibition was 1.81% (inactive).

Consider `CC1CCCN(CCOCCOc2ccccc2-c2ccccc2)C1` (centres undefined), for which the inhibition is 12.5% (inactive).

Consider `O=C(CSc1nnnn1C1CCCC1)Nc1ccc2c(c1)OCCO2`, for which the inhibition was 22.9% (active).

As for `COc1ccc(-c2nn(-c3ccccc3)cc2CN2CCCO2)c(F)c1`, the inhibition is 3.17% (inactive).

In the case of `c1cncc(-c2nnc3n2C2(CCCCC2)Cc2ccccc2-3)c1`, the inhibition was 1.15% (inactive).

On to `O=C(O)CSc1nccn1-c1cccc(Cl)c1`, for which the inhibition was 7.38% (inactive).

As to `CC(=O)Oc1ccccc1C1=NN(C(C)=O)C(c2ccccc2)C1` (centres undefined), the inhibition is 1.31% (inactive).

On to `O=C(Nc1cccc(Cl)c1)Nc1ccccc1NS(=O)(=O)c1cccs1`, for which the inhibition was -7.2% (inactive).

As to `COC(=O)COc1cccc2c(=O)n(CC(=O)NCCc3ccc(OC)c(OC)c3)ccc12`, the inhibition was -1.97% (inactive).

On to `O=C(c1cc(-c2ccc(O)cc2)on1)N1CCCc2ccccc21`, for which the inhibition was 25.5% (active).

As to `Nc1nc(SCC(=O)NNc2c(Cl)cc(Cl)cc2Cl)n[nH]1`, the inhibition was 8.35% (inactive).

Consider `O=C(CCC(=O)OCc1ccc(Cl)cc1)Nc1ccccc1`, for which the inhibition was -2.82% (inactive).

Turning to `O=C(Nc1ccncc1)c1cc2ccccc2o1`, the inhibition is -5.2% (inactive).

As to `COc1ccccc1N(C(=O)Cn1nnc2ccccc21)C(C(=O)NCc1ccco1)c1ccc(C)o1` (centres undefined), the inhibition was 21.5% (active).

Turning to `COc1ccccc1C1C2=C(COC2=O)Nc2cc3c(cc21)OCO3` (centres undefined), the inhibition is 36.2% (active).

As for `COc1ccc(C2CC(=O)Nc3sc(=N)c4c(N)c(C#N)c(N)nc4c32)cc1OC` (centres undefined), the inhibition is 60.1% (active).

As to `CCCc1[nH]nc2c1C(c1ccc(Br)s1)C(C#N)=C(N)O2` (centres undefined), the inhibition is 68.6% (active).

Regarding `OCCC1CN(Cc2cccc(OC3CCCC3)c2)CCN1Cc1ccsc1` (centres undefined), the inhibition was 7.81% (inactive).
